Experimental findings from ChEMBL document CHEMBL4354879, “Bioisosteric Discovery of NPA101.3, a Second-Generation RET/VEGFR2 Inhibitor Optimized for Single-Agent Polypharmacology” (J Med Chem, 2020) are described below.

Active and inactive are the calls of the source. The rule behind the calls is not given here.

For data set [1], the system named is Proto-oncogene tyrosine-protein kinase receptor Ret (Homo sapiens), P07949 [C634R]. Nature of the data set: Inhibition of RET isoform 9 C634R mutant (unknown origin) expressed in rat Rat1 assessed as reduction in RET phosphorylation at Y905 residue at 3 nM measured after 2 hrs by Western blot analysis. In kind it is cell-based. The procedure, abridged:
(§1)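 RAT1 fibroblasts expressing RET-9 C634R, serum-starved, treated 2 h with 0.1–10.0 nM; 50 μg lysate blotted for RET pY905 and pY1062, normalized to total RET; ECL detection.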
For orientation: In western blotting, separated proteins are transferred to a membrane and probed.

Data set [2] has as its system Mus musculus. Nature of the data set: In vivo inhibition of RET isoform 9 C634Y mutant transfected in mouse NIH/3T3 cells implanted BALB/c nu/nu mouse assessed as reduction in RET phosphorylation at Y905 residue at 3 mg/kg, po administered once daily via gavage for 2 days measured 3 hrs post-last dose by Western blot analysis.
For data set [3], the target named is MAP kinase-interacting serine/threonine-protein kinase 2 (Homo sapiens) (UniProt Q9HBH9). Nature of the data set: Binding affinity to wild-type human partial length MKNK2 (G63 to S388 residues) expressed in mammalian expression system at 100 nM by Kinomescan method relative to control.
Data set [4] can be described thus: Toxicity in BALB/c nu/nu mouse assessed as change in albumin level at 10 mg/kg, po administered daily for 7 days. In kind it is organism-based. Particulars: in vivo, 168 h. Summed up: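 Mice dosed orally with 10 mg/kg/day for 7 days; standard blood markers of organ damage measured.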
Data set [5] concerns Proto-oncogene tyrosine-protein kinase receptor Ret (Homo sapiens), P07949 [C634R]. Briefly: Inhibition of RET isoform 9 C634R mutant (unknown origin) expressed in rat Rat1 assessed as reduction in RET phosphorylation at Y905 residue at 0.3 nM measured after 2 hrs by Western blot analysis. It is filed as cell-based. Summed up:
as §1

Data set [6] has as its target Tyrosine-protein kinase Lyn (Homo sapiens) (UniProt P07948). Nature of the data set: Binding affinity to wild-type human partial length LYN (C219 to Q511 residues) expressed in bacterial expression system at 100 nM by Kinomescan method relative to control.
The subject of data set [7] is Mus musculus. Briefly: In vivo inhibition of RET isoform 9 C634Y mutant transfected in mouse NIH/3T3 cells implanted BALB/c nu/nu mouse assessed as reduction in SHC phosphorylation at 3 mg/kg, po administered once daily via gavage for 2 days measured 3 hrs post-last dose by Western blot analysis.
In data set [8] the target is NT-3 growth factor receptor (Homo sapiens) (UniProt Q16288). Briefly: Binding affinity to wild-type human partial length TRKC (Q531 to G825 residues) expressed in mammalian expression system at 100 nM by Kinomescan method relative to control.
Data set [9] relates to Mus musculus. Nature of the data set: In vivo inhibition of RET isoform 9 C634R mutant transfected in mouse NIH/3T3 cells implanted BALB/c nu/nu mouse assessed as reduction in RET phosphorylation at Y1062 residue in tumor at 1 mg/kg, po administered once daily via gavage for 3 days measured 3 hrs post-last dose by Western blot analysis. It is filed as functional, organism-based.

Data set [10] has as its target Coiled-coil domain-containing protein 6/Tyrosine-protein kinase receptor RET (Homo sapiens) (UniProt P07949+Q16204). Briefly: Inhibition of CCDC6/RET in human LC2/ad cells assessed as reduction in RET phosphorylation at Y1062 residue at 0.3 to 30 nM measured after 2 hrs by Western blot analysis. It is filed as cell-based.
Data set [11] concerns the target T1, SHC-transforming protein 1 (Homo sapiens) (UniProt P29353).
T1 sequence (whole entry): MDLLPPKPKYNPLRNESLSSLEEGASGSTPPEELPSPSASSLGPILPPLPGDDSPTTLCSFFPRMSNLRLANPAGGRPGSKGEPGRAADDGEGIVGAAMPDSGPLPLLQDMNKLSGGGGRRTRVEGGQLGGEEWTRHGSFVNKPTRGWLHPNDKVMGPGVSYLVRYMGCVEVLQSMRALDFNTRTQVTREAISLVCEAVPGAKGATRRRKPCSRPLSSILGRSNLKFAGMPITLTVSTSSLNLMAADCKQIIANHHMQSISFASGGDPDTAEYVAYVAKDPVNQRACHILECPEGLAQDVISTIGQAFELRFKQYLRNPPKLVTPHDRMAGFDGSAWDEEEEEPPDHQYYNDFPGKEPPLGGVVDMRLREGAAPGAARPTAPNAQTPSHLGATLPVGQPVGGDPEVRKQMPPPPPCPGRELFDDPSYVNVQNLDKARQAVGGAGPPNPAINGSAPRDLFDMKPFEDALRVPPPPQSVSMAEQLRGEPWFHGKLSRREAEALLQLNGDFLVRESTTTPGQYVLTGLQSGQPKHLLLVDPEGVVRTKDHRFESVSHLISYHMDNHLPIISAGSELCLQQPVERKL
Briefly: Effect on SHC phosphorylation in RET deficient human PC9 cells at 1 to 100 nM measured after 2 hrs by western blot analysis.

Another data set is filed under the species Homo sapiens. Briefly: Inhibition of NCOA4/RET isoform 9 (unknown origin) expressed in mouse NIH/3T3 cells assessed as reduction in RET phosphorylation at Y1062 residue at 1 to 100 nM measured after 2 hrs by Western blot analysis. It is filed as cell-based. Summed up: (§2)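 Serum-starved RAT1 (RET point mutants) or NIH3T3 (RET rearrangements) cells expressing short RET-9 isoform, treated 2 h; 50 μg total lysate immunoblotted with anti-phospho-Y1062 and anti-phospho-Y905 RET antibodies, normalized to total RET; ECL detection. Compound from 50 mM DMSO stock diluted in growth medium.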

The test system of another data set is BaF3. Nature of the data set: Inhibition of NCOA4/RET […] (unknown origin) expressed in mouse BAF3 cells assessed as reduction in RET phosphorylation at Y905 residue at 0.3 to 30 nM measured after 2 hrs by Western blot analysis. It is filed as cell-based. Particulars: Homo sapiens. The procedure, abridged: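 Ba/F3 cells stably expressing long-isoform RET-51 mutants (electroporation), cultured in RPMI/10% FCS without IL-3; RET phosphorylation read by Western blot with anti-phospho-Y905 and anti-phospho-Y1062 antibodies, ECL detection.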

The test system of data set [12] is Mus musculus. Nature of the data set: In vivo inhibition of RET isoform 9 C634Y mutant transfected in mouse NIH/3T3 cells implanted BALB/c nu/nu mouse assessed as reduction in MAPK phosphorylation in tumor at 1 mg/kg, po administered once daily via gavage for 3 days measured 3 hrs post-last dose by Western blot analysis.
The test system of data set [13] is Proto-oncogene tyrosine-protein kinase receptor Ret (Homo sapiens), P07949 [M918T]. Nature of the data set: Inhibition of RET isoform 9 M918T mutant (unknown origin) expressed in rat Rat1 assessed as reduction in RET phosphorylation at Y1062 residue at 1 to 100 nM measured after 2 hrs by Western blot analysis. It is filed as cell-based. The procedure, abridged: as §2

Another data set relates to PC-9. Nature of the data set: Cytotoxicity against RET deficient human PC9 cells supplemented with fresh medium containing compound for every 2 to 3 days measured during compound dosing. It is filed as functional, cell-based. Summed up: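 Human RET-negative lines were seeded in six-well plates at 10000 cells/well, in 5% FCS (Nthy-ori-3-1) or 10% FCS (BCPAP, 8505-C, CALU-1, A549, PC-9). Drug or vehicle was added the day after plating, with medium changed every 2–3 days. Cells were counted every 2–3 days. IC50 was fitted from the last day of the growth curves.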

Sequence of Proto-oncogene tyrosine-protein kinase receptor Ret (Homo sapiens), P07949 [C634R] (P07949 whole entry C634R, canonical isoform): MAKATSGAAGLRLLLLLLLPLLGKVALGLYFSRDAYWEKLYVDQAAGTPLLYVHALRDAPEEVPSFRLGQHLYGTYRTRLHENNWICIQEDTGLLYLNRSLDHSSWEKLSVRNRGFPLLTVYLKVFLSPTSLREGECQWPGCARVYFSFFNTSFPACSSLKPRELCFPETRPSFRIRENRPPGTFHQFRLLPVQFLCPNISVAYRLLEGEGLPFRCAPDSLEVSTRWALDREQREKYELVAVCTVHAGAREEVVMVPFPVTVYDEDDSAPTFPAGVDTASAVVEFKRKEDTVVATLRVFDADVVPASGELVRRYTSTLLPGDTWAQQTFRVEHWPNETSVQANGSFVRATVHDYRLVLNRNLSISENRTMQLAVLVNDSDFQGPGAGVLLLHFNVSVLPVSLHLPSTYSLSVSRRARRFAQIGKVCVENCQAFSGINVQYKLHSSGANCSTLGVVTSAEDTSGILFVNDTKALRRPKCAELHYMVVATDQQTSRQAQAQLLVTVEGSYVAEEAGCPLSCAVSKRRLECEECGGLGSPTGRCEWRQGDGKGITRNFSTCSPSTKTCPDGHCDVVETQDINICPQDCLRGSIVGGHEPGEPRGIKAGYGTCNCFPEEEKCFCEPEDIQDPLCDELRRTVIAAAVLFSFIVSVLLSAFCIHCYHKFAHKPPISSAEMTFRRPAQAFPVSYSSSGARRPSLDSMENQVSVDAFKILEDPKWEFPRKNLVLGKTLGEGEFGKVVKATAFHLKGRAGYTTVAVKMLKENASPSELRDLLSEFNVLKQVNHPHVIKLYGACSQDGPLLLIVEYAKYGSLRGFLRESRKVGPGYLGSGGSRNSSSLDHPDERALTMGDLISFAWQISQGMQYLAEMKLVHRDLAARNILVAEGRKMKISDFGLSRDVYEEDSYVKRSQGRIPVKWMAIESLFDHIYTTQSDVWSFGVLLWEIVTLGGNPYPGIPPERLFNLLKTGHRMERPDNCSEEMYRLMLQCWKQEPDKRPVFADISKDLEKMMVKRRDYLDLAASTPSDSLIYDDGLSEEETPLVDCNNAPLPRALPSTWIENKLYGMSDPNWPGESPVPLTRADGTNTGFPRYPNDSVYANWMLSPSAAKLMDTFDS
Sequence of Tyrosine-protein kinase Lyn (Homo sapiens) (P07948 2-512 limits assumed): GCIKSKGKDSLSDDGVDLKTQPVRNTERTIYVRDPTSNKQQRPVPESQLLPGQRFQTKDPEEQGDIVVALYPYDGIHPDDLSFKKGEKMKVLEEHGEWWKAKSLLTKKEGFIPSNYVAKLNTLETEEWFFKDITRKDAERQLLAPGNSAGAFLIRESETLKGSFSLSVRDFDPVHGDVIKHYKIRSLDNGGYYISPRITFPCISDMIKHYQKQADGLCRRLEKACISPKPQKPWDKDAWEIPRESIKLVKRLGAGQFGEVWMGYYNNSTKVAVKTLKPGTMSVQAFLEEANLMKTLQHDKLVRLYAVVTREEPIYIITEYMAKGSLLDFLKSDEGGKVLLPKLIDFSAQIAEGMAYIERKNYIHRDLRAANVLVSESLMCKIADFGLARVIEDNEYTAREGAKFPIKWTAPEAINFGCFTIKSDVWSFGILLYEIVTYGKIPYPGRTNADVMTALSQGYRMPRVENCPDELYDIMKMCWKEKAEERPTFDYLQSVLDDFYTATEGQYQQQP
Sequence of NT-3 growth factor receptor (Homo sapiens) (Q16288 32-839 limits assumed): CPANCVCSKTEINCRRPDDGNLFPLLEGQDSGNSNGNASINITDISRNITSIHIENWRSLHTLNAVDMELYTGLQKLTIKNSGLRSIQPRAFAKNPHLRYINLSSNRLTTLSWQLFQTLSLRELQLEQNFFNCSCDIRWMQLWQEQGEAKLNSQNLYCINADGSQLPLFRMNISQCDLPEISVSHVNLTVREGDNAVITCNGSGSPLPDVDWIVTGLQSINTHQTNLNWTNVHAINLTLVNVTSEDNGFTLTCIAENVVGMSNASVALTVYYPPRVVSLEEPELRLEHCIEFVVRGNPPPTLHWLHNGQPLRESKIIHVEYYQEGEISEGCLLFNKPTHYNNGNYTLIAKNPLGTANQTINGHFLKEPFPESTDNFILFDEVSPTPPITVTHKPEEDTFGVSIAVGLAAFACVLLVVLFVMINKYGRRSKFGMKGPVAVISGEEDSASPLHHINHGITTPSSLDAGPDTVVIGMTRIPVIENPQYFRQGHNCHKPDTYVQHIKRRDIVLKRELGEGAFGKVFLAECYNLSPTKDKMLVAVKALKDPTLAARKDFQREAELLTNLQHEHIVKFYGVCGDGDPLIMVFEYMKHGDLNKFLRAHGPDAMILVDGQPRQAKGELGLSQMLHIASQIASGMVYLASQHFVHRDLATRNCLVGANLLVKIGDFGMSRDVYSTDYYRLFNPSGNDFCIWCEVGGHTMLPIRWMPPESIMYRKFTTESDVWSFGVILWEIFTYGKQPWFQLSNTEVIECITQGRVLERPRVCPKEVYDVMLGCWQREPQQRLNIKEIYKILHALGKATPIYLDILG
Sequence of Coiled-coil domain-containing protein 6/Tyrosine-protein kinase receptor RET (Homo sapiens) (P07949 29-1114 limits assumed): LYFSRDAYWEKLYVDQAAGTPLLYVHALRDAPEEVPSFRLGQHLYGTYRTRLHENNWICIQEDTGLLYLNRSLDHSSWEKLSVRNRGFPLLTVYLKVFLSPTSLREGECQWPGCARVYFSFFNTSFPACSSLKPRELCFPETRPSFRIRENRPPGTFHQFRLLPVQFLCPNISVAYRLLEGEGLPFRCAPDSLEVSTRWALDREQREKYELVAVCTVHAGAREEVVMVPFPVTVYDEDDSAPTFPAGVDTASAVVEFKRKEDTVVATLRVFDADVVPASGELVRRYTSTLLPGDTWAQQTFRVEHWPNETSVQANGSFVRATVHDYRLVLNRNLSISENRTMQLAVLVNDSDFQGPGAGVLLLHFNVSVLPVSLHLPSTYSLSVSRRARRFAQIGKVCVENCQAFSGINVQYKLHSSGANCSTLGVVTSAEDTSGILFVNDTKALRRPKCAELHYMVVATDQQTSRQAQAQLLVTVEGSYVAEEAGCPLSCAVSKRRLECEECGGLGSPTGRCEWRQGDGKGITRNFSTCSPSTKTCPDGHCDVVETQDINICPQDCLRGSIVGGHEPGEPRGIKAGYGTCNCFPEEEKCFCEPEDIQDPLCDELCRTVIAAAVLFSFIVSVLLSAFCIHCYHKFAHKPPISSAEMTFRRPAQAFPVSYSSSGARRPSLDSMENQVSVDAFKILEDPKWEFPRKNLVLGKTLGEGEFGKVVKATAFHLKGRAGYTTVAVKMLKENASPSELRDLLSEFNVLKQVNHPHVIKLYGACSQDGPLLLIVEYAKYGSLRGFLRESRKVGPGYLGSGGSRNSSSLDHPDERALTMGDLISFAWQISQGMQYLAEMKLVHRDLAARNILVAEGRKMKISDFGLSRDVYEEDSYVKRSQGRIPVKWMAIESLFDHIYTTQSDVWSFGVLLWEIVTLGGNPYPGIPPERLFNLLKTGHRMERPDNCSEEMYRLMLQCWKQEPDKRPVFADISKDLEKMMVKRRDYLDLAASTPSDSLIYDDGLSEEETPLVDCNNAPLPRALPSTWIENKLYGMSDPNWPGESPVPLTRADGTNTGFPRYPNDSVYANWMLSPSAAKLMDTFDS
Sequence of Coiled-coil domain-containing protein 6/Tyrosine-protein kinase receptor RET (Homo sapiens) (Q16204 2-474 partner limits assumed): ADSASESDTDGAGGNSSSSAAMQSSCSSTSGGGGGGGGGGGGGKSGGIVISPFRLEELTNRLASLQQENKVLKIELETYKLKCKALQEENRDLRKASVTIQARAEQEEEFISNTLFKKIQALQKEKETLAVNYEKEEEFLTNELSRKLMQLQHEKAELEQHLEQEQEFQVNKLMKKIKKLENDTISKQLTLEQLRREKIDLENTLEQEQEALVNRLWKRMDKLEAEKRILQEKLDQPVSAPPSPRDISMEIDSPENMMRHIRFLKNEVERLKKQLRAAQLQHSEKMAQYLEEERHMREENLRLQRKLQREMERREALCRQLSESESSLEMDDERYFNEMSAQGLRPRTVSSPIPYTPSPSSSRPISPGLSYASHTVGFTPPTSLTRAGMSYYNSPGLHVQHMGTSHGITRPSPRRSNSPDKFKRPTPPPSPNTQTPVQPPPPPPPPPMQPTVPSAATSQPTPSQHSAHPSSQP
Sequence of MAP kinase-interacting serine/threonine-protein kinase 2 (Homo sapiens) (Q9HBH9 whole entry, looked up, the tested form may be a part): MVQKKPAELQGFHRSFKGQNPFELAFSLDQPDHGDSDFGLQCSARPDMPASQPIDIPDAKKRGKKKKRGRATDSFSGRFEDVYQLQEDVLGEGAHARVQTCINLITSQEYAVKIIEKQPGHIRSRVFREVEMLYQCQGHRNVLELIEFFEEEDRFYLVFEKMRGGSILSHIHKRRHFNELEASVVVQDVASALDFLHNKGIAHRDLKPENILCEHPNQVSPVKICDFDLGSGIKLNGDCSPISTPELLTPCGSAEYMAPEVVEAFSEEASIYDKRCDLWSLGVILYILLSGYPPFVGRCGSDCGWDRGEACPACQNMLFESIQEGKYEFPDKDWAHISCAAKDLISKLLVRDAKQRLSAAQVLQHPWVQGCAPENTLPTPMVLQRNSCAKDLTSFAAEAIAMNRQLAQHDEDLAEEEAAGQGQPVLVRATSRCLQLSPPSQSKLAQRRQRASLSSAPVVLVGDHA
Sequence of Proto-oncogene tyrosine-protein kinase receptor Ret (Homo sapiens), P07949 [M918T] (P07949 whole entry M918T, canonical isoform): as the sequence (P07949 whole entry C634R, canonical isoform) above, with R634C, M918T counted along it

`CC(C)(C)c1cc(NC(=O)Cc2ccc(-n3cnc4cc(-c5ccc(S(C)(=O)=O)cc5)ccc43)cc2)no1`: the inhibition (as a rule, the change of the read-out against control, counted positive when it falls) in data set [1] stood at 100%. Also, the inhibition result (in the data set with Mus musculus [2]; in [5]; with Mus musculus [7]; with Mus musculus [9]; in data set [10]; in the data set listed under Homo sapiens) was “Active” throughout. Also, the inhibition entry (in the data set on BaF3; with Mus musculus [12]; in [13]) was “Active” in each case. Further, the Activity in [3] was over 90%; in [4] it was “Non-Toxic”; in [6], over 90%; in [8] it was over 90%. In [11], the result was inactive. In addition, in the data set with PC-9, the IC50 (in general, the concentration at which inhibition is half-maximal) was over 100 nM.
